Laboratory results reported in ChEMBL document CHEMBL3853346, “Synthesis of arylated coumarins by Suzuki-Miyaura cross-coupling. Reactions and anti-HIV activity” (Bioorg Med Chem, 2016).
In brackets after ≈: the same amount, converted by molar mass.

Tests used:
[1] = system: Human immunodeficiency virus 1; experiment: Antiviral activity against HIV-1 3B infected in human MT-4 cells assessed as protection against virus induced cytopathic effect after 5 days by MTT assay; format: functional, cell-based; details: Human immunodeficiency virus 1, 3B, MT4, 120 h
Summary of the method: (§1)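 MT-4 cells, exponentially growing, resuspended at 6 x 10⁵ cells/mL and infected with HIV-1 IIIB or HIV-2 ROD at 100-300 CCID50. Test compounds added as serial 5-fold dilutions in triplicate wells at the start. Untreated infected and mock-infected controls included. Viability read by MTT spectrophotometrically 5 days post-infection. EC50 is the concentration giving 50% protection from virus-induced cytopathic effect.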

[2] = Cytotoxicity against human MT4 cells assessed as reduction in cell viability after 5 days by MTT assay; format: toxicity, cell-based
Summary of the method: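 Mock-infected MT-4 cells (6 x 10⁵ cells/mL) were run in parallel with the infected series. Serial 5-fold compound dilutions were tested in triplicate wells, with culture medium in place of virus. Viability was measured by MTT at day 5. CC50 is the concentration that reduces viability of mock-infected cells by 50%.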

[3] = Selectivity index, ratio of CC50 for human MT-4 cells to IC50 for HIV-2 ROD infected in human MT-4 cells; format: functional, MT4
Summary of the method: (§2)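 Selectivity index is CC50 in mock-infected MT-4 cells divided by IC50 against HIV-1 IIIB or HIV-2 ROD. Both values come from parallel 5-day MTT assays in the same plates.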

[4] = Antiviral activity against HIV-2 ROD infected in human MT-4 cells assessed as protection against virus induced cytopathic effect after 5 days by MTT assay; format: functional, cell-based, Human immunodeficiency virus type 2 (ISOLATE ROD); details: Human immunodeficiency virus 2, MT4, 120 h; summary of the method: as §1
[5] = Selectivity index, ratio of CC50 for human MT-4 cells to IC50 for HIV-1 3B infected in human MT-4 cells; format: functional, MT4; summary of the method: as §2

SMILES	IC50 [1] [µg/mL]	CC50 at 120 h [2] [µg/mL]	Ratio CC50/IC50 [3]	IC50 [4] [µg/mL]	Ratio CC50/IC50 [5]
COc1cccc(-c2cc3oc(=O)cc(C)c3cc2OS(=O)(=O)C(F)(F)F)c1	> 18.9	18.9 (≈ 45.5 µM)	<1	> 18.9	<1
COc1ccc(-c2cc3oc(=O)cc(C)c3cc2-c2ccc(F)cc2)cc1	> 10.9	10.9 (≈ 30.3 µM)	<1	> 10.9	<1
COc1ccc(-c2cc3oc(=O)cc(C)c3cc2-c2cc(C)cc(C)c2)cc1	> 2.08	2.08 (≈ 5.61 µM)	<1	> 2.08	<1
Cc1ccc(-c2cc3oc(=O)cc(C)c3cc2OS(=O)(=O)C(F)(F)F)cc1	> 11	11 (≈ 27.6 µM)	<1	> 11	<1
Cc1cc(C)cc(-c2cc3oc(=O)cc(C)c3cc2-c2cc(C)cc(C)c2)c1	4.57 (≈ 12.4 µM)	14.4 (≈ 39.1 µM)	<1	> 14.4	3
COc1ccc(-c2cc3oc(=O)cc(C)c3cc2-c2cccc(C)c2)cc1	> 7.4	7.4 (≈ 20.8 µM)	<1	> 7.4	<1
CCOc1ccc(-c2cc3oc(=O)cc(C)c3cc2-c2ccc(OCC)cc2)cc1	> 37.3	37.3 (≈ 93.2 µM)	<1	> 37.3	<1
Cc1cc(=O)oc2cc(-c3ccc(Cl)cc3)c(-c3ccc(Cl)cc3)cc12	> 16	16 (≈ 41.9 µM)	<1	> 16	<1
COc1ccc(-c2cc3oc(=O)cc(C)c3cc2-c2ccc(OC)cc2)cc1	> 11	11 (≈ 29.5 µM)	<1	> 11	<1
Cc1cc(=O)oc2cc(-c3ccc(C(F)(F)F)cc3)c(OS(=O)(=O)C(F)(F)F)cc12	> 80.3	80.3 (≈ 178 µM)	<1	> 80.3	<1
Cc1cc(=O)oc2cc(OS(=O)(=O)C(F)(F)F)c(OS(=O)(=O)C(F)(F)F)cc12	> 43.5	43.5 (≈ 95.3 µM)	<1	> 43.5	<1
COc1ccc(-c2cc3oc(=O)cc(C)c3cc2OS(=O)(=O)C(F)(F)F)c(OC)c1OC	> 2.13	2.13 (≈ 4.49 µM)	<1	> 2.13	<1
COc1ccc(-c2cc3oc(=O)cc(C)c3cc2OS(=O)(=O)C(F)(F)F)cc1	> 10.6	≥ 10.6	<1	> 10.6	<1
Cc1cc(C)cc(-c2cc3oc(=O)cc(C)c3cc2OS(=O)(=O)C(F)(F)F)c1	> 33.1	33.1 (≈ 80.3 µM)	<1	> 33.1	<1
CCOc1ccc(-c2cc3oc(=O)cc(C)c3cc2OS(=O)(=O)C(F)(F)F)cc1	> 27.2	≥ 27.2	<1	> 27.2	< 1
Cc1cc(=O)oc2cc(-c3ccc(C(C)(C)C)cc3)c(OS(=O)(=O)C(F)(F)F)cc12	> 10.3	10.3 (≈ 23.3 µM)	<1	> 10.3	<1
Cc1cc(=O)oc2cc(-c3ccccc3)c(-c3ccccc3)cc12	> 13.8	13.8 (≈ 44.1 µM)	<1	> 13.8	<1
COc1ccc(-c2cc3oc(=O)cc(C)c3cc2-c2ccc(Cl)cc2)cc1	> 2.06	2.06 (≈ 5.47 µM)	<1	> 2.06	<1
Cc1cccc(-c2cc3oc(=O)cc(C)c3cc2OS(=O)(=O)C(F)(F)F)c1	13.2 (≈ 33.1 µM)	61.3 (≈ 154 µM)	<1	> 61.3	5
Cc1cc(=O)oc2cc(-c3ccc(F)cc3)c(OS(=O)(=O)C(F)(F)F)cc12	> 10.6	10.6 (≈ 26.4 µM)	<1	> 10.6	<1
Cc1cc(=O)oc2cc(-c3ccc(Cl)cc3)c(OS(=O)(=O)C(F)(F)F)cc12	> 30.6	35.6 (≈ 85.1 µM)	<1	> 35.6	<1
Cc1cc(=O)oc2cc(-c3ccccc3)c(OS(=O)(=O)C(F)(F)F)cc12	> 12.5	12.6 (≈ 32.7 µM)	<1	> 12.5	<1
Cc1ccnc2c1NC(=O)c1cccnc1N2C1CC1 [NEVIRAPINE]	–	> 4	<1	> 4	>80
Cc1cn([C@H]2C[C@H](N=[N+]=[N-])[C@@H](CO)O2)c(=O)[nH]c1=O [ZIDOVUDINE]	–	> 25	>26596	0.00094 (≈ 0.00352 µM)	>11363
